Reference: the array DNA melting data of Ke et al. (doi:10.1101/2024.01.08.574731)

What was measured:
[1] = folding enthalpy; higher = less favourable; fluorescence melt of hairpins on a sequencing array, two-state fit; settings: sodium 0.088 M
Summary of the method: (§1)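 On a sequenced MiSeq flow cell, library hairpins with annealed Cy3 and quencher oligos were imaged for Cy3 fluorescence in 2.5 °C steps up to 60 °C, in 50 mM Na-HEPES pH 8.0, 25 mM NaCl. Normalisation used pre-quench Cy3 and control constructs. Bootstrapped two-state fits gave melting temperature and folding enthalpy, combined by inverse variance across four replicates and with fitted temperatures raised by 9.35 °C to match UV melts.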

[2] = melting temperature; fluorescence melt of hairpins on a sequencing array, two-state fit, raised by 9.35 °C to match UV melts; settings: sodium 0.088 M
Summary of the method: as §1

GTCTGCGAAAGCATCGAC ((((((....)))..)))
folding enthalpy [1]: -14.8 kcal/mol | Tm [2]: 33.6 °C

GCCAAGCGAAAGCAGGGC (((..((....))..)))
folding enthalpy [1]: -26.4 kcal/mol | Tm [2]: 60.4 °C

GGCTGTGGAAACACAGTC (.(((((....))))).)
folding enthalpy [1]: -28.2 kcal/mol | Tm [2]: 54.2 °C

GGCATACCGAAAGGTGCC (((..(((....))))))
folding enthalpy [1]: -39.5 kcal/mol | Tm [2]: 53.3 °C

GCGTATGTACGC ((((....))))
folding enthalpy [1]: -22.4 kcal/mol | Tm [2]: 54.8 °C

GGGGTCGAAAGACAACCC ((((((....)))..)))
folding enthalpy [1]: -21.2 kcal/mol | Tm [2]: 48.8 °C

GATCAGCAAGCTGATC ((((((....))))))
folding enthalpy [1]: -33 kcal/mol | Tm [2]: 58.7 °C

GCGCCGCGAAAGCTTCGC (((..((....))..)))
folding enthalpy [1]: -15.6 kcal/mol | Tm [2]: 54.7 °C

GTGTGGGGAAACCCGCAC (((.(((....))).)))
folding enthalpy [1]: -35.3 kcal/mol | Tm [2]: 59.7 °C

GTCTTGGGAAACCAAGGC (.(((((....))))).)
folding enthalpy [1]: -24.4 kcal/mol | Tm [2]: 51 °C

GCTGAGCGAAAGCTTCGC ((..(((....)))..))
folding enthalpy [1]: -13.4 kcal/mol | Tm [2]: 49.5 °C

GATCAGCTAGCTGATC ((((((....))))))
folding enthalpy [1]: -48 kcal/mol | Tm [2]: 62.1 °C

GCGACGCGAAAGCCTCGC ((((.((....)).))))
folding enthalpy [1]: -33.3 kcal/mol | Tm [2]: 60.4 °C

GAGCGCGAAAGCGCCCTC ((((((....)))..)))
folding enthalpy [1]: -7.61 kcal/mol | Tm [2]: 46.8 °C

GCCCTGCCGAAAGGCGGC (((..(((....))))))
folding enthalpy [1]: -9.83 kcal/mol | Tm [2]: 54.9 °C

GTGTTCGAAAGAACGCAC ((((((....)))..)))
folding enthalpy [1]: -12.4 kcal/mol | Tm [2]: 48.4 °C

GTTTGACGAAAGTCTAAC (((.(((....))).)))
folding enthalpy [1]: -25 kcal/mol | Tm [2]: 47.7 °C

GCCTGCGAAAGCATAGGC ((((((....)))..)))
folding enthalpy [1]: -31.4 kcal/mol | Tm [2]: 56 °C

GAGCCCCCGAAAGGGCTC (((..(((....))))))
folding enthalpy [1]: -32.3 kcal/mol | Tm [2]: 65.4 °C

GAGCTCGGAAACGAGTTC ((.((((....)))).))
folding enthalpy [1]: -29.1 kcal/mol | Tm [2]: 53 °C

GCGACAGGAAACCGTCGC (((((.(....).)))))
folding enthalpy [1]: -43.4 kcal/mol | Tm [2]: 58.8 °C

GTCGATACGAAAGTAGAC (((..(((....))))))
folding enthalpy [1]: -20.3 kcal/mol | Tm [2]: 35.8 °C

GTCAGCGAAAGCTTGAC ((((((....))).)))
folding enthalpy [1]: -25.6 kcal/mol | Tm [2]: 49.9 °C

GTGGACGAAAGTCCCCAC ((((((....)))..)))
folding enthalpy [1]: -8.05 kcal/mol | Tm [2]: 37.2 °C

GATCAATCGGTTGATC ((((((....))))))
folding enthalpy [1]: -42 kcal/mol | Tm [2]: 44.4 °C

GGGTTAGAAATAACCC ((((((....))))))
folding enthalpy [1]: -36.4 kcal/mol | Tm [2]: 53.1 °C

GGCGTTGGAAACAACGTC (.(((((....))))).)
folding enthalpy [1]: -25.4 kcal/mol | Tm [2]: 57.8 °C

GACACTGGAAACAGTGCC (.(((((....))))).)
folding enthalpy [1]: -14.8 kcal/mol | Tm [2]: 43.2 °C

GCCCATCGAAAGATCGGC (((.(((....))).)))
folding enthalpy [1]: -33.6 kcal/mol | Tm [2]: 44.5 °C

GACTCCGAAAGGACTGTC ((((((....)))..)))
folding enthalpy [1]: -15.7 kcal/mol | Tm [2]: 32.7 °C

GCCCAAGGAAACTTGGAC (.(((((....))))).)
folding enthalpy [1]: -19.6 kcal/mol | Tm [2]: 38 °C

GTCGGACGAAAGTCTGAC (((.(((....))).)))
folding enthalpy [1]: -40.9 kcal/mol | Tm [2]: 61.5 °C

GATCACTAATGTGATC ((((((....))))))
folding enthalpy [1]: -35.2 kcal/mol | Tm [2]: 55.1 °C

GAGGCTCCGAAAGGACTC (((..(((....))))))
folding enthalpy [1]: -15.5 kcal/mol | Tm [2]: 34.4 °C

GCGGGTCCCGC ((((...))))
folding enthalpy [1]: -28.1 kcal/mol | Tm [2]: 56.4 °C

GCCGGGCGAAAGCCGAGC ((..(((....)))..))
folding enthalpy [1]: -14.8 kcal/mol | Tm [2]: 57.4 °C

GATCTAGATTTAGATC ((((((....))))))
folding enthalpy [1]: -28.4 kcal/mol | Tm [2]: 38.4 °C

GCTTCCGAAAGGAGTAGC ((((((....)))..)))
folding enthalpy [1]: -24.3 kcal/mol | Tm [2]: 43.6 °C

GTCACGTCGAAAGACGAC (((..(((....))))))
folding enthalpy [1]: -9.85 kcal/mol | Tm [2]: 32.1 °C

GATCATAACATGATC ((((((...))))))
folding enthalpy [1]: -37 kcal/mol | Tm [2]: 50.3 °C

GTCATCGGAAACGATAAC ((.((((....)))).))
folding enthalpy [1]: -19.7 kcal/mol | Tm [2]: 32.2 °C

GTATCAGAAATGATAC ((((((....))))))
folding enthalpy [1]: -31.6 kcal/mol | Tm [2]: 45.6 °C

GTCGTCGAAAGACCCGAC ((((((....)))..)))
folding enthalpy [1]: -14.5 kcal/mol | Tm [2]: 31.3 °C

GATCGATTACTCGATC ((((((....))))))
folding enthalpy [1]: -47.6 kcal/mol | Tm [2]: 51 °C

GATCCTGAGGAGGATC ((((((....))))))
folding enthalpy [1]: -34 kcal/mol | Tm [2]: 49.2 °C

TGCGGGAAACCGCA (((((....)))))
folding enthalpy [1]: -15.7 kcal/mol | Tm [2]: 66.5 °C

GTGCAAGGAAACTCGCAC ((((.((....)).))))
folding enthalpy [1]: -31.7 kcal/mol | Tm [2]: 45.1 °C

GCCTACGAAAGTACCGGC ((((((....)))..)))
folding enthalpy [1]: -25.6 kcal/mol | Tm [2]: 36.9 °C

GTACCCCGAAAGGGTAC (((.(((....))))))
folding enthalpy [1]: -28.3 kcal/mol | Tm [2]: 58.3 °C

GGAATCGAAAGATGATCC ((((((....)))..)))
folding enthalpy [1]: -17.8 kcal/mol | Tm [2]: 29 °C

GTGACTCGAAAGAGGCAC (((.(((....))).)))
folding enthalpy [1]: -34.4 kcal/mol | Tm [2]: 67.9 °C

GGAGTCGAAAGACACTCC ((((((....)))..)))
folding enthalpy [1]: -16 kcal/mol | Tm [2]: 37.5 °C

GATCCTATAAGGATC ((((((...))))))
folding enthalpy [1]: -37.8 kcal/mol | Tm [2]: 55.2 °C

GGCATTGGAAACAGTGTC (.((.((....)).)).)
folding enthalpy [1]: -17 kcal/mol | Tm [2]: 31.9 °C

GAGCCAGGAAACTGGCCC (.(((((....))))).)
folding enthalpy [1]: -11.3 kcal/mol | Tm [2]: 45.8 °C

GTTGTCGAAAGACTGAAC ((((((....)))..)))
folding enthalpy [1]: -11.3 kcal/mol | Tm [2]: 30.7 °C

GCGAGTACGAAAGTACGC (((..(((....))))))
folding enthalpy [1]: -12 kcal/mol | Tm [2]: 53.1 °C

GATTAGGAAACTAATC ((((((....))))))
folding enthalpy [1]: -30.5 kcal/mol | Tm [2]: 43.9 °C

GTACGCGAAAGCGATAC ((((((....))).)))
folding enthalpy [1]: -13.9 kcal/mol | Tm [2]: 48.2 °C

GCTGGTGCGAAAGCAAGC (((..(((....))))))
folding enthalpy [1]: -14.5 kcal/mol | Tm [2]: 43 °C

GATCAAGAGTTGATC ((((((...))))))
folding enthalpy [1]: -24.8 kcal/mol | Tm [2]: 37.8 °C

GCAGACGAAAGTCTTTGC ((((((....)))..)))
folding enthalpy [1]: -14.4 kcal/mol | Tm [2]: 37.1 °C

GACCATGGAAACATGATC ((.((((....)))).))
folding enthalpy [1]: -23.2 kcal/mol | Tm [2]: 35.4 °C

GGTGAAACGAAAGTTACC (((..(((....))))))
folding enthalpy [1]: -18 kcal/mol | Tm [2]: 30.5 °C

GCGCCTCGAAAGAGCGC (((.(((....))))))
folding enthalpy [1]: -35.9 kcal/mol | Tm [2]: 67.4 °C

GAGTAACCGAAAGGTCTC (((..(((....))))))
folding enthalpy [1]: -16.7 kcal/mol | Tm [2]: 33.2 °C

GATCCCTATTGGGATC ((((((....))))))
folding enthalpy [1]: -43.1 kcal/mol | Tm [2]: 62.8 °C

GATCGATAGTTCGATC ((((((....))))))
folding enthalpy [1]: -39.3 kcal/mol | Tm [2]: 50.8 °C

GAGAGCGAAAGCTTACTC ((((((....)))..)))
folding enthalpy [1]: -12.3 kcal/mol | Tm [2]: 30.6 °C
